Data on 55 sequences can be found in the array DNA melting data of Ke et al. (doi:10.1101/2024.01.08.574731).

Data set [1] is described as follows: folding enthalpy; higher = less favourable; fluorescence melt of hairpins on a sequencing array, two-state fit. The following applies: sodium 0.088 M. The essentials:
(§1)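 In 50 mM Na-HEPES pH 8.0 containing 25 mM NaCl, hairpins from the library on a sequenced MiSeq flow cell were imaged for Cy3 fluorescence at 2.5 °C steps up to 60 °C, with Cy3 and quencher oligos annealed. After normalisation to pre-quench Cy3 and to control constructs, two-state fits with bootstrapping gave melting temperature and folding enthalpy. Four replicates were combined by inverse-variance weighting, and fitted temperatures were shifted up by 9.35 °C to match UV melts.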

Data set [2] in a line: melting temperature; fluorescence melt of hairpins on a sequencing array, two-state fit, raised by 9.35 °C to match UV melts. The following applies: sodium 0.088 M. The essentials:
as §1

GTCGATGGAAACATCAAC ((.((((....)))).)): the folding enthalpy in data set [1] is -17.6 kcal/mol. Also, in data set [2], the Tm was 34.7 °C.
The corresponding values for GCGTAGGGAAACCTACAC (.(((((....))))).) are -14.5 kcal/mol and 40.8 °C.
For GGGAAAGGAAACTTTCCC (((((((....))))))) the same measures were -47 kcal/mol and 57.7 °C.
The corresponding values for GCTGGTGGAAACACCAAC (.(((((....))))).) are -14.4 kcal/mol and 41.3 °C.
On to GATCATACTATGATC ((((((...)))))), for which the folding enthalpy in data set [1] was -35.7 kcal/mol. For the same sequence, the Tm in data set [2] was determined as 48.1 °C.
For GCCGCGCGAAAGCGTTGC ((..(((....)))..)) the same measures were -14.6 kcal/mol and 44.1 °C.
For GATCTTTACAAGATC ((((((...)))))) the same measures were -33.2 kcal/mol and 46.4 °C.
Consider GCCCACACGAAAGTGGGC (((..(((....)))))), for which the folding enthalpy in data set [1] was -26.4 kcal/mol. Further, in data set [2], the Tm stood at 68 °C.
In the case of GCAATTCGAAAGAAGTGC (((.(((....))).))), in data set [1], the folding enthalpy was -34.6 kcal/mol. Further, the Tm in data set [2] is 52.4 °C.
The corresponding values for GCCCTGCGAAAGCATTGC ((..(((....)))..)) are -8.56 kcal/mol and 29.3 °C.
The corresponding values for GATCATAATGATGATC ((((((....)))))) are -29.9 kcal/mol and 45.6 °C.
The corresponding values for GCTCACGAAAGTGGGAGC ((((((....)))..))) are -20.1 kcal/mol and 49.9 °C.
Regarding GCCGAAGAAATTCGGC ((((((....)))))), in data set [1], the folding enthalpy is -33.9 kcal/mol. In addition, the Tm in data set [2] amounted to 67.4 °C.
For the sequence GCGGTATACCGC ((((....)))), the folding enthalpy in data set [1] is -27.4 kcal/mol. The Tm in data set [2] worked out at 60.7 °C.
The corresponding values for GTCTTCGCGAAAGCGGAC (((..(((....)))))) are -10.6 kcal/mol and 30.4 °C.
For GATCAATACTTTGATC ((((((....)))))), the folding enthalpy in data set [1] is -39.6 kcal/mol. Besides, in data set [2], the Tm worked out at 48.1 °C.
As for GATCCCAAGAGGGATC ((((((....)))))), the folding enthalpy in data set [1] is -33.9 kcal/mol. Besides, the Tm in data set [2] is 60.8 °C.
The corresponding values for GGCTCCGAAAGGAGTGCC ((((((....)))..))) are -14.5 kcal/mol and 50 °C.
GATCCCGCAGGGGATC ((((((....)))))): the folding enthalpy in data set [1] was -15.7 kcal/mol. For the same sequence, the Tm in data set [2] was 65.5 °C.
For GAAGTACGAAAGTAATTC (((.(((....))).))) the same measures were -25.9 kcal/mol and 42.9 °C.
The corresponding values for GACTACGAAAGTACTGTC ((((((....)))..))) are -18.5 kcal/mol and 29.9 °C.
The corresponding values for GACAAACGAAAGTTCGTC (((.(((....))).))) are -25.2 kcal/mol and 43.2 °C.
For GGCCTCGAAAGAGGAGCC ((((((....)))..))), the folding enthalpy in data set [1] was -14.5 kcal/mol. For the same sequence, the Tm in data set [2] worked out at 47.2 °C.
Turning to GGGAACGAAAGTTATCCC ((((((....)))..))), the folding enthalpy in data set [1] was -23.3 kcal/mol. For the same sequence, the Tm in data set [2] came out at 36.6 °C.
The corresponding values for GCCAACGGAAACACTGGC ((((..(....)..)))) are -14 kcal/mol and 29.1 °C.
Regarding TTTACGAAAGTAAA (((((....))))), in data set [1], the folding enthalpy is -13.5 kcal/mol. The Tm in data set [2] amounted to 42.7 °C.
For GTCTCAGCGAAAGCTGAC (((..(((....)))))) the same measures were -8.27 kcal/mol and 36.2 °C.
The corresponding values for GATACCGAAAGGTAGATC ((((((....)))..))) are -18.3 kcal/mol and 44.6 °C.
Take GATCTTCTAGAAGATC ((((((....)))))): in data set [1], the folding enthalpy was -40.9 kcal/mol. In addition, in data set [2], the Tm worked out at 49.6 °C.
For GTCCGCCGAAAGGCTGAC (((.(((....))).))) the same measures were -21.9 kcal/mol and 57.3 °C.
The corresponding values for GCCACGGCGAAAGCCGGC (((..(((....)))))) are -7.83 kcal/mol and 49.1 °C.
For GTGTAACGAAAGTTGCAC (((.(((....))).))), the folding enthalpy in data set [1] is -33 kcal/mol. Further, the Tm in data set [2] amounted to 53.6 °C.
For GCGGACCCCGC ((((...)))) the same measures were -20.9 kcal/mol and 54.4 °C.
The corresponding values for GATCGGAGTCCGATC ((((((...)))))) are -38.6 kcal/mol and 54 °C.
The corresponding values for GCGGCTGGAAACGGTCGC (((.(.(....).).))) are -43.2 kcal/mol and 54 °C.
Consider GACTCGGGAAACCGAACC (..((((....))))..), for which the folding enthalpy in data set [1] was -9.35 kcal/mol. Moreover, the Tm in data set [2] turned out to be 22.6 °C.
The corresponding values for GAAGCTGGAAACAGTTTC (((.(((....))).))) are -27.1 kcal/mol and 41.6 °C.
For GCACGACGAAAGTCCTGC (((.(((....))).))) the same measures were -26.8 kcal/mol and 45.6 °C.
For GCAGCCGAAAGGCAATGC ((((((....)))..))) the same measures were -17 kcal/mol and 52.1 °C.
In the case of GTATGTGGAAACACGTAC (((.(((....))).))), in data set [1], the folding enthalpy was -29.3 kcal/mol. Besides, the Tm in data set [2] turned out to be 47.1 °C.
For GGGCCCGAAAGGGTTCCC ((((((....)))..))) the same measures were -15.2 kcal/mol and 51.5 °C.
For GGGCGTCGAAAGACCCC (((.(((....)))))) the same measures were -37.1 kcal/mol and 58.9 °C.
For GGAAAGCGAAAGCTCTCC (((.(((....))).))) the same measures were -22.8 kcal/mol and 44 °C.
GCAACACGAAAGTGATGC (((.(((....))).))): the folding enthalpy in data set [1] is -38.9 kcal/mol. Also, in data set [2], the Tm worked out at 59 °C.
For GGAAAGTCGAAAGACTCC (((..(((....)))))) the same measures were -15.6 kcal/mol and 33.7 °C.
The corresponding values for GCAACACGAAAGTGGTGC (((.(((....))).))) are -32.2 kcal/mol and 68.6 °C.
For GATCTGCTGCAGATC ((((((...)))))) the same measures were -41.4 kcal/mol and 50.4 °C.
Take GATCAAAGCGTTGATC ((((((....)))))): the folding enthalpy in data set [1] was -31.6 kcal/mol. Further, the Tm in data set [2] worked out at 43.7 °C.
For GTAGGCGAAAGCCGTTAC ((((((....)))..))) the same measures were -8.81 kcal/mol and 39.8 °C.
On to GCCAGGCGAAAGCATAGC ((.(.((....)).).)), for which the folding enthalpy in data set [1] was -11.1 kcal/mol. Further, in data set [2], the Tm turned out to be 37.8 °C.
For GTAAGCGAAAGCTCTAC ((((((....))).))) the same measures were -11.9 kcal/mol and 32.2 °C.
For GAGCCCGAAAGGGGACTC ((((((....)))..))) the same measures were -18.9 kcal/mol and 47.8 °C.
For GACACCGAAAGGTCGGTC ((((((....)))..))) the same measures were -16.7 kcal/mol and 35 °C.
Consider GAGGGAGCGAAAGCTCTC (((..(((....)))))), for which the folding enthalpy in data set [1] is -9.38 kcal/mol. The Tm in data set [2] stood at 42.8 °C.
Consider GGGCACGCGAAAGCGCCC (((..(((....)))))), for which the folding enthalpy in data set [1] was -16.2 kcal/mol. The Tm in data set [2] stood at 58.7 °C.
